Assay [1] deals with Aβ peptides secreted from Tg 2576 primary mixed brain cultures. Nature of the assay: Aβ peptides in Tg 2576 mixed brain cultures. In kind it is cell-based, mouse. The conditions noted are these: Tg 2576 MBCs. An outline of the steps:
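Neuronal cultures came from E17 Tg 2576 embryo brains, grown 6 days, then treated 18 h in triplicate wells at 10 concentrations in 3-fold dilution steps. Vehicle (PEG-400:H2O 80:20 v/v) was the negative control and BMS-299897 the positive control. Aβ38 was read by Meso Scale assay; Aβ40, Aβ42 and Aβtotal by mAb sandwich ELISA. Variants were resolved by anti-Aβ immunoprecipitation, tris-glycine gel electrophoresis and immunoblotting.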

In assay [2] the test system is Aβ42, Aβ40 and Aβtotal produced by SH-SY5Y-APP cells. The assay is described as follows: SH-SY5Y-APP cell-based Aβ assay. Also noted: species or system human. Put shortly:
(§1)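 Stable lines: CHO-APPswe is CHO transfected with human APP695 carrying the Swedish double mutation (670/671 K/M to N/L). SH-SY5Y-APP is human neuroblastoma SH-SY5Y transfected with wild-type human APP751. Secreted Aβ40, Aβ42 and Aβtotal were measured in conditioned medium by mAb-specific sandwich ELISAs. Cytotoxicity was checked by Alamar Blue at the same compound concentrations, up to a maximum of 30 μM.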

Assay [3] has as its system Aβ42, Aβ40 and Aβtotal produced by CHO-APPswe cells. Nature of the assay: CHO-APPswe cell-based Aβ assay. Also noted: species or system Chinese hamster. Put shortly:
as §1

For assay [4], the system named is Aβ peptide variants from CHO-APPswe cells. Nature of the assay: SELDI-TOF MS of Aβ peptide variants in CHO-APPswe conditioned medium. In kind it is cell-based, Chinese hamster. The conditions noted are these: 1 μM. An outline of the steps: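 CHO-APPswe cells were treated with vehicle, reference γ-secretase inhibitor (1 µM) or test compound (1 µM). Conditioned medium was immunoprecipitated with anti-Aβ17-24 mAb 4G8. Ciphergen chips were prepared from the medium and analysed by SELDI-TOF mass spectrometry to profile Aβ peptide variants.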

Assay [5] relates to γ-secretase-mediated ε-site processing of Notch (NΔE). The assay is described as follows: NICD formation in HEK-APP-NΔE_7-4 cells. Conditions: NΔE Notch/APP co-transfected cell line; DAPT 1 μM. Format: cell-based, human. An outline of the steps:
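HEK293 cells doubly transfected with APP and Notch NΔE were treated overnight with test compound, 1 μM DAPT, or 0.2% v/v DMSO vehicle. Conditioned medium was collected, cell lysates were prepared, and anti-NICD immunoblots were run with GAPDH as a control. NICD was quantified by laser scanning densitometry against a half-volume vehicle sample.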

The subject of assay [6] is γ-secretase (AICD, Aβ42 and Aβ40 formation from APP-CTFs). The assay is described as follows: Cell-free assay of AICD and Aβ formation, CHO-APPswe membranes. In kind it is biochemical, Chinese hamster. Conditions: DAPT 1 μM, Compound 3 over a broad range of concentrations. An outline of the steps:
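CHO-APPswe membrane preparations were incubated cell-free with vehicle (0.2% DMSO), 1 μM DAPT, or a range of test compound concentrations. AICD (ε-site) and Aβ42/Aβ40 (γ-site) formation were measured in parallel from the same preparations, semi-quantitatively. Data are mean ± SEM, n ≥ 3.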

As for `C[C@H](c1ccc(F)cc1CCCC(=O)O)N(c1cc(F)ccc1F)S(=O)(=O)c1ccc(Cl)cc1` [BMS-299897], the “effect on Aβ42, Aβ40, Aβ38 and Aβtotal (Meso Scale ELISAs)” value in assay [1] (18 h) was “dose-dependent decrease in Aβ42, Aβ40, Aβ38 and Aβtotal levels”. For the same molecule, the “effect on Aβ peptide variants (IP/immunoblot)” value in assay [1] (BMS-299897 1 μM) was “reduced the levels of all Aβ variants (Aβ37, Aβ38, Aβ40 and Aβ42) to undetectable levels”. In addition, the “effect on Aβ42, Aβ40 and Aβtotal peptide levels” value in assay [2] is “equivalently inhibited Aβ42, Aβ40 and Aβtotal peptide production”; in assay [3] it was “equivalently inhibited Aβ42, Aβ40 and Aβtotal peptide production”. The “effect on Aβ peptide variants (SELDI-TOF MS)” value in assay [4] is listed as “reduced the levels of all Aβ peptide variants to baseline levels”.
In the case of `C[C@H](NC(=O)Cc1cc(F)cc(F)c1)C(=O)N[C@H](C(=O)OC(C)(C)C)c1ccccc1` [DAPT, N-[N-(3,5-difluorophenacetyl)-L-alanyl]-S-phenylglycine t-butyl ester], the “effect on NICD formation” value in assay [5] is on record as “prevented NICD production entirely”. Moreover, the “effect on AICD formation” value in assay [6] is listed as “totally inhibited”.
